For one data set, the system named is glucose metabolism. Conditions: 300 mg/kg, OGTT normal rats; ref Uenishi et al. (2012); cited from earlier work.
Data set [1] relates to Caco-2 cells. Conditions: 4 mM; ref Mu et al., 2024; cited from earlier work.
Data set [2] addresses T1, DPP-IV (Homo sapiens, UniProt P27487). The data set is described as follows: in vitro DPP-IV inhibitory activity. Format: biochemical. The settings on record: synthesized peptides, in vitro enzyme assay. An outline of the steps: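 Human DPP-IV (0.1 U/mL) and Gly-Pro-p-nitroanilide (2 mmol/L) solutions made in 100 mmol/L Tris-HCl, pH 8.0. Substrate and sample preincubated 10 min at 37 °C under subdued light. Enzyme then added and incubated 1 h at 37 °C. Stopped with 1 mol/L sodium acetate, pH 4.0, and absorbance read at 405 nm. Inhibition calculated from sample, sample-blank, control and blank absorbances.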

Data set [3] has as its system Caco-2 cells. The data set is described as follows: Caco-2 cell viability, MTT colorimetric assay. The class given is cell-based, human. The settings on record: 8 mM peptide, 4 h. A digest of the protocol:
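Caco-2 cells grown in DMEM with 10% FBS and 1% penicillin-streptomycin at 37 °C, 5% CO2. Seeded at 5 × 10^4 cells/well and incubated 24 h. Medium replaced with peptide at 0.5, 1, 2, 4 or 8 mM for 4 h, 6 replicates per sample. MTT solution (5 mg/mL) added for 4 h, formazan dissolved in DMSO with ~15 min shaking, OD read at 490 nm.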

A further data set has as its system Caco-2 cell monolayer. The data set can be described thus: Caco-2 cell monolayer transmembrane transport. Format: in vitro ADME, human. Conditions: 4 mM, 120 min. A digest of the protocol:
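Caco-2 cells seeded at 2 × 10^5 cells/mL on the apical side of 0.4 μm-pore Transwells and cultured 21 days to a differentiated monolayer; TEER over 350 Ω cm2 required. Both sides washed twice and equilibrated 30 min in HBSS. Peptide added apically, HBSS basolaterally, 120 min in incubator. AP and BL liquids analysed by RP-HPLC (1 mL/min, 30 °C column, 220 nm).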

In data set [4] the target is T1, DPP-IV. The data set can be described thus: cell-based.

Residues, ends and D or L forms follow the SMILES beside them.

T1 sequence (P27487 whole entry): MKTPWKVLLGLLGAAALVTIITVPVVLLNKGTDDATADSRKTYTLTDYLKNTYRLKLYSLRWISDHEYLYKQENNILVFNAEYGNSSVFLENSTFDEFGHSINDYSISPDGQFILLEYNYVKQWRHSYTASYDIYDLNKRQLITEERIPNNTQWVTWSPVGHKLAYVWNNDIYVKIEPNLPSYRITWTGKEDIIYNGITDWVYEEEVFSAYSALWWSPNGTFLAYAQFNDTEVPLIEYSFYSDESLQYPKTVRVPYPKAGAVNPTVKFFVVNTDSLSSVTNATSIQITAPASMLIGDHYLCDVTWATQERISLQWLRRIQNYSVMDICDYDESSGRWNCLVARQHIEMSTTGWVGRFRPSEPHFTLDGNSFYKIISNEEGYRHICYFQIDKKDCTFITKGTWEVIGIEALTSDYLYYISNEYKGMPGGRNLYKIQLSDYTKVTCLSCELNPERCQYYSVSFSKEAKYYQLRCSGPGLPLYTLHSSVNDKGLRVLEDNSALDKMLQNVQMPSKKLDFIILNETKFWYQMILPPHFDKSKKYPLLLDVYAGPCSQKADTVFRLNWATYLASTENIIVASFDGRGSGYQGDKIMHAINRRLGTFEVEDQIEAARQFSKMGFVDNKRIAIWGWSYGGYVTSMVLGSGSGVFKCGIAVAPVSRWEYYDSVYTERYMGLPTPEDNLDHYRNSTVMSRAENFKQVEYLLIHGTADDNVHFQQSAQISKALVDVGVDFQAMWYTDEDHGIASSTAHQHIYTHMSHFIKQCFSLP

For the compound LPQNIPPL, in the data set on glucose metabolism, the glucose metabolism result is given as “improved glucose metabolism” and the plasma insulin levels result is listed as “significantly reduced plasma insulin levels”.
In the case of SPVAEVPFLR, the “damage to cell viability of Caco-2 cells” value in the data set with Caco-2 cells [1] was “least damage to cell viability”.
With `CC(C)[C@H](N)C(=O)N1CCC[C@H]1C(=O)N[C@@H](Cc1ccccc1)C(=O)N[C@@H](Cc1c[nH]c2ccccc12)C(=O)N[C@@H](C)C(=O)O` [VPFWA] (H-VPFWA-OH; N-terminus and C-terminus assumed), the IC50 against DPP-IV [2] is 251 ± 12.8 µM; against DPP-IV [4] it was 325 ± 8.4 µM. Besides, the “survival rates of Caco-2 cells” value with Caco-2 cells [3] worked out at 76.03 ± 1.08%. Moreover, the “passage through the Caco-2 cell monolayer” value in the data set with Caco-2 cell monolayer (AP to BL) is on record as “pass through the Caco-2 cell monolayer intact”. In the data set with Caco-2 cell monolayer (RP-HPLC), the “chromatographic peak in the BL-side samples” value was “smallest peak”.
Regarding LDATDMVALVG, in the data set on Caco-2 cells [1], the “damage to cell viability of Caco-2 cells” value is given as “least damage to cell viability”.

The values above are taken from publication PMC11567926 (Current Research in Food Science, 2024).
